One may read the MIC as the smallest concentration in the dilution series that meets the test's criterion for growth inhibition.

This note sets out measurements from ChEMBL document CHEMBL3351454, “Design, synthesis, antimicrobial evaluation and molecular docking studies of some new thiophene, pyrazole and pyridone derivatives bearing sulfisoxazole moiety” (2014).

≈ marks a conversion by molar mass, not a printed value.

What all share (type): functional
The test system of experiment [1] is Streptococcus pneumoniae. Put plainly: Antimicrobial activity against Streptococcus pneumoniae RCMB 010010 assessed as inhibition zone at 5 mg/ml after 24 hrs. The following applies: RCMB 010010, 24 h, read-out: IZ. In short, it runs like this:
(§1)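 Agar diffusion on nutrient agar seeded with 10^6 CFU/mL bacteria. Filter-paper disks were loaded with 100 µL of a 5 mg/mL compound solution in DMF, with a DMF-only control. Incubation was 37 °C for 24 h. Inhibition zone in mm (mean ± SD, triplicate plates) was measured beyond the 6 mm diameter.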

Experiment [2] relates to Streptococcus pneumoniae. Put plainly: Antimicrobial activity against Streptococcus pneumoniae RCMB 010010 assessed as absence of turbidity after 24 hrs. The following applies: RCMB 010010, 24 h. In short, it runs like this:
(§2)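 Broth microdilution in Müller–Hinton broth. DMF stocks at 1000 µg/mL were diluted in broth to give twofold serial dilutions over 500–0.007 µg/mL. Bacterial inoculum was about 10^6 CFU/mL in 96-well plates, sealed and incubated at 37 °C for 24 h in a humid chamber. MIC was taken as the lowest concentration with no visible turbidity. DMF and uninoculated-medium controls were included. Only compounds giving zones >10 mm were tested.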

The subject of experiment [3] is Bacillus subtilis. Put plainly: Antimicrobial activity against Bacillis subtilis RCMB 010067 assessed as inhibition zone at 5 mg/ml after 24 hrs. The following applies: RCMB 010067, 24 h, read-out: IZ. In short, it runs like this: as §1
Experiment [4] relates to Bacillus subtilis. Put plainly: Antimicrobial activity against Bacillis subtilis RCMB 010067 assessed as absence of turbidity after 24 hrs. The following applies: RCMB 010067, 24 h. In short, it runs like this: as §2
The test system of experiment [5] is Staphylococcus epidermidis. Put plainly: Antimicrobial activity against Staphylococcus epidermidis RCMB 010024 assessed as inhibition zone at 5 mg/ml after 24 hrs. Conditions: RCMB 010024, 24 h, read-out: IZ. In short, it runs like this: as §1
In experiment [6] the test system is Staphylococcus epidermidis. Put plainly: Antimicrobial activity against Staphylococcus epidermidis RCMB 010024 assessed as absence of turbidity after 24 hrs. The following applies: RCMB 010024, 24 h. The gist of the method:
as §2

Experiment [7] concerns Escherichia coli. Put plainly: Antimicrobial activity against Escherichia coli RCMB 010052 assessed as inhibition zone at 5 mg/ml after 24 hrs. Conditions: RCMB 010052, 24 h, read-out: IZ. In short, it runs like this:
as §1

The subject of experiment [8] is Escherichia coli. Put plainly: Antimicrobial activity against Escherichia coli RCMB 010052 assessed as absence of turbidity after 24 hrs. The following applies: RCMB 010052, 24 h. In short, it runs like this:
as §2

The test system of experiment [9] is Proteus vulgaris. Put plainly: Antimicrobial activity against Proteus vulgaris RCMB 010085 assessed as inhibition zone at 5 mg/ml after 24 hrs. The following applies: RCMB 010085, 24 h, read-out: IZ. In short, it runs like this:
as §1

Experiment [10] has as its system Proteus vulgaris. Put plainly: Antimicrobial activity against Proteus vulgaris RCMB 010085 assessed as absence of turbidity after 24 hrs. Conditions: RCMB 010085, 24 h. The gist of the method: as §2
Experiment [11] deals with Klebsiella pneumoniae. Put plainly: Antimicrobial activity against Klebsiella pneumoniae RCMB 010093 assessed as inhibition zone at 5 mg/ml after 24 hrs. Conditions: RCMB 010093, 24 h, read-out: IZ. The gist of the method:
as §1

For experiment [12], the system named is Klebsiella pneumoniae. Put plainly: Antimicrobial activity against Klebsiella pneumoniae RCMB 010093 assessed as absence of turbidity after 24 hrs. The following applies: RCMB 010093, 24 h. In short, it runs like this:
as §2

Experiment [13] concerns Aspergillus fumigatus. Put plainly: Antifungal activity against Aspergillus fumigatus RCMB 02568 assessed as inhibition zone at 5 mg/ml after 48 hrs. Conditions: RCMB 02568, 48 h, read-out: IZ. The gist of the method: (§3)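 Disk diffusion on nutrient agar seeded with 10^4 CFU/mL fungus. Sterile filter-paper disks carried 100 µL of a 5 mg/mL DMF solution, and DMF alone served as control. Plates were incubated at 25 °C for 48 h. Mean inhibition zone in mm ± SD was read beyond the 6 mm diameter, in triplicate.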

Experiment [14] relates to Aspergillus fumigatus. Put plainly: Antifungal activity against Aspergillus fumigatus RCMB 02568 assessed as absence of turbidity after 48 hrs. The following applies: RCMB 02568, 48 h. The gist of the method:
(§4)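 Broth microdilution in Sabouraud liquid medium. DMF stocks at 1000 µg/mL were diluted in broth to give twofold serial dilutions over 500–0.007 µg/mL. Fungal inoculum was about 10^4 CFU/mL in 96-well plates, sealed and incubated at 25 °C for 48 h in a humid chamber. MIC was taken as the lowest concentration with no visible turbidity. DMF and uninoculated-medium controls were included.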

In experiment [15] the test system is Syncephalastrum racemosum. Put plainly: Antifungal activity against Syncephalastrum racemosum RCMB 05922 assessed as inhibition zone at 5 mg/ml after 48 hrs. The following applies: RCMB 05922, 48 h, read-out: IZ.
The test system of experiment [16] is Syncephalastrum racemosum. Put plainly: Antifungal activity against Syncephalastrum racemosum RCMB 05922 assessed as absence of turbidity after 48 hrs. Conditions: RCMB 05922, 48 h.
The test system of experiment [17] is Geotrichum candidum. Put plainly: Antifungal activity against Geotrichum candidum RCMB 05097 assessed as inhibition zone at 5 mg/ml after 48 hrs. Conditions: RCMB 05097, 48 h, read-out: IZ. The gist of the method: as §3
The subject of experiment [18] is Geotrichum candidum. Put plainly: Antifungal activity against Geotrichum candidum RCMB 05097 assessed as absence of turbidity after 48 hrs. The following applies: RCMB 05097, 48 h. The gist of the method: as §4

In the case of `COc1ccc(-c2c(C#N)c(N)n(-c3ccc(S(=O)(=O)Nc4onc(C)c4C)cc3)c(=O)c2C#N)cc1`, the zone of inhibition at 5000 µg/mL with Streptococcus pneumoniae [1] turned out to be 20.3 mm; with Bacillus subtilis [3], 22.2 mm; in [5] it was 18.1 mm; in the experiment with Escherichia coli [7] it was 16.2 mm; with Proteus vulgaris [9] it was 17.2 mm; in the experiment on Klebsiella pneumoniae [11], 22.3 mm. Besides, the zone of inhibition at 5000 µg/mL in the experiment on Aspergillus fumigatus [13] is 20.6 mm; in experiment [15], 19.7 mm; in the experiment on Geotrichum candidum [17] it was 20.9 mm. In addition, the MIC with Streptococcus pneumoniae [2] came out at 0.98 µg/mL (≈ 1.9 µM); in the experiment with Bacillus subtilis [4] it was 0.49 µg/mL (≈ 0.949 µM); in experiment [6], 7.81 µg/mL (≈ 15.1 µM); in the experiment on Escherichia coli [8] it was 31.2 µg/mL (≈ 60.5 µM); with Proteus vulgaris [10], 15.6 µg/mL (≈ 30.3 µM); with Klebsiella pneumoniae [12], 0.49 µg/mL (≈ 0.949 µM). In addition, the results for the MIC (in the experiment on Aspergillus fumigatus [14]; in experiment [16]; in the experiment with Geotrichum candidum [18]) were 0.98 µg/mL (≈ 1.9 µM), 1.95 µg/mL (≈ 3.78 µM) and 0.98 µg/mL (≈ 1.9 µM), respectively.

As for `Cc1cc(C)n(-c2ccc(S(=O)(=O)Nc3onc(C)c3C)cc2)c(=O)c1C#N`, the zone of inhibition at 5000 µg/mL in the experiment on Streptococcus pneumoniae [1] was 23.8 mm; in the experiment with Bacillus subtilis [3], 25.3 mm; in experiment [5] it was 21.4 mm; with Escherichia coli [7], 20.9 mm; in the experiment on Proteus vulgaris [9] it was 19.5 mm; in the experiment on Klebsiella pneumoniae [11] it was 21.4 mm. Moreover, the results for the zone of inhibition at 5000 µg/mL (in the experiment on Aspergillus fumigatus [13]; in experiment [15]; with Geotrichum candidum [17]) were 22.9 mm, 20.3 mm and 23.1 mm, respectively. Besides, the MIC worked out at 0.12 µg/mL (≈ 0.301 µM) in the experiment on Streptococcus pneumoniae [2]; 0.06 µg/mL (≈ 0.151 µM) in the experiment with Bacillus subtilis [4]; 0.98 µg/mL (≈ 2.46 µM) in experiment [6]; 0.98 µg/mL (≈ 2.46 µM) in the experiment on Escherichia coli [8]; 1.85 µg/mL (≈ 4.64 µM) in the experiment with Proteus vulgaris [10]; 0.98 µg/mL (≈ 2.46 µM) in the experiment on Klebsiella pneumoniae [12]. Besides, the MIC in the experiment with Aspergillus fumigatus [14] is 0.24 µg/mL (≈ 0.602 µM); in [16], 1.95 µg/mL (≈ 4.89 µM); in the experiment with Geotrichum candidum [18] it was 0.24 µg/mL (≈ 0.602 µM).

As for `CCOc1ccc(-n2nc(C(=O)Nc3ccc(S(=O)(=O)Nc4onc(C)c4C)cc3)c(N)c2C#N)cc1`, the zone of inhibition at 5000 µg/mL in the experiment on Streptococcus pneumoniae [1] stood at 20 mm; with Bacillus subtilis [3], 19.6 mm; in experiment [5], 18.9 mm; with Escherichia coli [7], 16.4 mm; in the experiment on Proteus vulgaris [9], 18.2 mm; in the experiment on Klebsiella pneumoniae [11], 25.1 mm. Moreover, the zone of inhibition at 5000 µg/mL in the experiment on Aspergillus fumigatus [13] was determined as 23 mm; in experiment [15] it was 24.6 mm; in the experiment with Geotrichum candidum [17] it was 21.9 mm. Moreover, the minimal inhibitory concentration (MIC) in the experiment on Streptococcus pneumoniae [2] is 1.95 µg/mL (≈ 3.74 µM); in the experiment on Bacillus subtilis [4], 1.95 µg/mL (≈ 3.74 µM); in experiment [6], 3.9 µg/mL (≈ 7.48 µM); with Escherichia coli [8] it was 31.2 µg/mL (≈ 59.9 µM); with Proteus vulgaris [10], 7.81 µg/mL (≈ 15 µM); with Klebsiella pneumoniae [12], 0.06 µg/mL (≈ 0.115 µM). Besides, the results for the MIC (with Aspergillus fumigatus [14]; in [16]; in the experiment with Geotrichum candidum [18]) were 0.24 µg/mL (≈ 0.46 µM), 0.06 µg/mL (≈ 0.115 µM) and 0.49 µg/mL (≈ 0.939 µM), respectively.

With `COc1ccc(-c2c(C#N)c(S)n(-c3ccc(S(=O)(=O)Nc4onc(C)c4C)cc3)c(=O)c2C#N)cc1`, the zone of inhibition at 5000 µg/mL with Streptococcus pneumoniae [1] turned out to be 20.6 mm; in the experiment on Bacillus subtilis [3], 22.4 mm; in experiment [5], 19.9 mm; in the experiment with Escherichia coli [7] it was 20.6 mm; in the experiment with Proteus vulgaris [9], 18.6 mm; with Klebsiella pneumoniae [11] it was 21.4 mm. Further, the zone of inhibition at 5000 µg/mL in the experiment with Aspergillus fumigatus [13] worked out at 20.4 mm; in experiment [15], 16.3 mm; in the experiment with Geotrichum candidum [17] it was 22.4 mm. For the same compound, the MIC is 0.98 µg/mL (≈ 1.84 µM) in the experiment on Streptococcus pneumoniae [2]; 0.98 µg/mL (≈ 1.84 µM) in the experiment with Bacillus subtilis [4]; 1.95 µg/mL (≈ 3.65 µM) in [6]; 0.98 µg/mL (≈ 1.84 µM) with Escherichia coli [8]; 3.9 µg/mL (≈ 7.31 µM) in the experiment with Proteus vulgaris [10]; 0.98 µg/mL (≈ 1.84 µM) in the experiment on Klebsiella pneumoniae [12]. In addition, the MIC with Aspergillus fumigatus [14] came out at 0.98 µg/mL (≈ 1.84 µM); in experiment [16] it was 31.2 µg/mL (≈ 58.6 µM); in the experiment with Geotrichum candidum [18], 0.49 µg/mL (≈ 0.918 µM).
